Test results published in ChEMBL document CHEMBL2062463 (Bioorg Med Chem Lett, 2012).
pIC50, pKd: −log10 of the molar value.

What was measured:
[1] = Protein binding in human serum by HPLC analysis; format: ADME, cell-free; settings: read-out: PB (converted)
Procedure, shortened: (§1)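 [125I]-labelled compound incubated in fresh human serum at 4 °C and 37 °C at several time intervals. Bound fraction estimated after ethanol precipitation-extraction of proteins. Supernatant analysed by HPLC for intact radiolabelled compound.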

Serum = assay: Stability in human serum by HPLC analysis; format: ADME, cell-free; procedure, shortened: as §1
[2] = Chemical stability of the compound in 1% tween-20 up to 24 hrs in dark; format: physicochemical
Procedure, shortened: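 Radiolabelled [125I] compound held in saline containing 1% Tween-20 at 37 °C in the dark for up to 24 h. Radiochemical stability checked over that period.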

[3] = Lipophilicity, log D of the compound in octanol and water at pH 7.4 by shake flask method; format: physicochemical
[4] = Antiproliferative activity against human HAEC cells expressing VEGFR after 72 hrs by MTT assay; format: functional, cell-based
Procedure, shortened: (§2)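 MTT reduction by mitochondrial enzyme as viability read-out in primary endothelial HAEC and cancer HT29 cells. IC50 is the concentration giving 50% inhibition of proliferation, taken from dose-response curves of percent proliferation plotted against compound concentration.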

HT-29 = assay: Antiproliferative activity against human HT-29 cells expressing VEGFR after 72 hrs by MTT assay; format: functional, cell-based; settings: HT-29, 72 h; procedure, shortened: as §2
[5] = target: Vascular endothelial growth factor receptor 2 (Homo sapiens, UniProt P35968); assay: Competitive inhibition of VEGFR2 by qPCR method
Sequence of Vascular endothelial growth factor receptor 2 (P35968 whole entry): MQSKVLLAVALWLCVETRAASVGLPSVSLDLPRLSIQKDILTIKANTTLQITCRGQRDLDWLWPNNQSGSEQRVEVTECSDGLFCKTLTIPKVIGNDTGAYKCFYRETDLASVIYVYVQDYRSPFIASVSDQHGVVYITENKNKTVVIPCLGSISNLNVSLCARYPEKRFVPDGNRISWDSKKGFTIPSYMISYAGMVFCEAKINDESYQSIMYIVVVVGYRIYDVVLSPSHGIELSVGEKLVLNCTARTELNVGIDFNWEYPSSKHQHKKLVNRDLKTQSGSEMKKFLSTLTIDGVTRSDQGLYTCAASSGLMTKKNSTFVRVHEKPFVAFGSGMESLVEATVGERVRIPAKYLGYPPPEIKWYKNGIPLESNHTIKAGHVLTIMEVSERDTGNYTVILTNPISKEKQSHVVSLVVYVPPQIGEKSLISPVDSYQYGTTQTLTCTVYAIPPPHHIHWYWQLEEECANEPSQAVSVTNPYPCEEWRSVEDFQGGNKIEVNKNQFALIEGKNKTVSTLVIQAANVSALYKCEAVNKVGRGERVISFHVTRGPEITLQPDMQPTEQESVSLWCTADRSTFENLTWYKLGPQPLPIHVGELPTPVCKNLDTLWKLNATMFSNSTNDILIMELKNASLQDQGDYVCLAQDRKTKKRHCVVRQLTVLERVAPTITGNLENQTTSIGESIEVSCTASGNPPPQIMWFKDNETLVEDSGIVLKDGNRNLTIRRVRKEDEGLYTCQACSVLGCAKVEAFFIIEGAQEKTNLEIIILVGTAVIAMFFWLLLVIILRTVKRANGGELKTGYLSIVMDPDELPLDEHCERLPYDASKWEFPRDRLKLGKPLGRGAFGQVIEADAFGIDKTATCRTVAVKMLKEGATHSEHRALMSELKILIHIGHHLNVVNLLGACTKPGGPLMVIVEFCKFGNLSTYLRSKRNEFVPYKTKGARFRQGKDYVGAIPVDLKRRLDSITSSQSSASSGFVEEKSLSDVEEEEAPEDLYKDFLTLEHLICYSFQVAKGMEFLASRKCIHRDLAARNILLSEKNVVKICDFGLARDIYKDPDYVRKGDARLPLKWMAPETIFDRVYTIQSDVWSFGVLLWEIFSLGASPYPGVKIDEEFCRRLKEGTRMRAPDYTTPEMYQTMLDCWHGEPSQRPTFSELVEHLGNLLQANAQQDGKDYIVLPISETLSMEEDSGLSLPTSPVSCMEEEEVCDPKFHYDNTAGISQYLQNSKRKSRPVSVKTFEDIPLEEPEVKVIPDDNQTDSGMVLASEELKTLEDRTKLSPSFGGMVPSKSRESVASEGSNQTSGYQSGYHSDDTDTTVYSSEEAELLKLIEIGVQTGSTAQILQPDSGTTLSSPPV

Compound: CCN(CC)CCNC(=O)c1c(C)[nH]c(/C=C2\C(=O)Nc3ccc([125I])cc32)c1C
- fraction unbound [1]: 0.95
- Stability (Serum): Stable
- Stability [2]: Stable
- logD [3]: 2.25

Compound: CCN(CC)CCNC(=O)c1c(C)[nH]c(/C=C2\C(=O)Nc3ccc(F)cc32)c1C [SUNITINIB]
- pIC50 [4]: 7.00
- pIC50 (HT-29): 6.48

Compound: CCN(CC)CCNC(=O)c1c(C)[nH]c(/C=C2\C(=O)Nc3ccc(I)cc32)c1C
- pKd [5]: 7.80
- pIC50 [4]: 5.95
- pIC50 (HT-29): 5.74
